Reference: ChEMBL document CHEMBL1135804, “Beta-strand mimicking macrocyclic amino acids: templates for protease inhibitors with antiviral activity” (J Med Chem, 2002)

Legend:
MT2 = assay: Concentration required to produce 50% reduction in virion associated RT activity in HIV-1 infected MT2 cells; format: functional, cell-based; settings: Homo sapiens
Summary of the method: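 MT2 cells (5 × 10⁴ per 0.25 mL RF10, RPMI-1640-based) given compound (diluted from 20 mM stock in 60% ethanol), then immediately HIV-1 strain #237288 at 200 TCID₅₀; 37 °C, 5% CO₂, 6–7 days; duplicates. Supernatant virus PEG-precipitated, virion-associated RT activity counted by scintillation; % inhibition versus virus-only controls; IC50 = 50% RT reduction.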

[1] = biological target: Human immunodeficiency virus type 1 protease (Human immunodeficiency virus 1, UniProt Q72874); assay: Inhibitory activity against HIV-1 protease
[2] = The Water-octanol distribution coefficient at pH6.5; format: physicochemical; settings: pH 6.5, read-out: Log D6.5
Summary of the method: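 Value computed by a cited calculation method at pH 6.5, not measured experimentally.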

| SMILES | IC50 (MT2) | Ki [1] | logD [2] |
| --- | --- | --- | --- |
| CCCC[C@@H]1NC(=O)[C@@H](N)CCCCOc2ccc(cc2)C[C@@H]([C@H](O)CN(CCC(C)C)S(=O)(=O)c2ccc(N)cc2)NC1=O | 6850 nM | 0.31 nM | 1.7 |
| CC(=O)Nc1ccc(S(=O)(=O)N(CCC(C)C)C[C@@H](O)[C@@H]2Cc3ccc(cc3)OCCCC[C@H](NC(=O)OC(C)(C)C)C(=O)N[C@@H](C(C)C)C(=O)N2)cc1 | 177 nM | 2 nM | 4.1 |
| CCCC[C@@H]1NC(=O)[C@@H](NC(=O)[C@H](CO)NC(=O)OC(C)(C)C)CCCCOc2ccc(cc2)C[C@@H]([C@H](O)CN(CCC(C)C)S(=O)(=O)c2ccc(NC(C)=O)cc2)NC1=O | 2550 nM | 12 nM | 3 |
| CC(C)CCN(C[C@@H](O)[C@@H]1Cc2ccc(cc2)OCCCC[C@H](N)C(=O)N[C@@H](C(C)C)C(=O)N1)S(=O)(=O)c1ccc(N)cc1 | > 10000 nM | 0.9 nM | 1 |
| CCCC[C@@H]1NC(=O)[C@@H](NC(C)=O)CCCCOc2ccc(cc2)C[C@@H]([C@H](O)CN(CCC(C)C)S(=O)(=O)c2ccc(N)cc2)NC1=O | 910 nM | 2.8 nM | 3 |
| CCCOC[C@@H]1NC(=O)[C@@H](NC(=O)OC(C)(C)C)CCCCOc2ccc(cc2)C[C@@H]([C@H](O)CN(CCC(C)C)S(=O)(=O)c2ccc(NC(C)=O)cc2)NC1=O | 825 nM | 45 nM | 3.6 |
| CCCC[C@@H]1NC(=O)[C@@H](NC(=O)OC(C)(C)C)CCCCOc2ccc(cc2)C[C@@H]([C@H](O)CN(CCC(C)C)S(=O)(=O)c2ccc(NC(C)=O)cc2)NC1=O | 390 nM | 7.5 nM | 4.8 |
| CCCCC(=O)N[C@H]1CCCCOc2ccc(cc2)C[C@@H]([C@H](O)CN(CCC(C)C)S(=O)(=O)c2ccc(NC(C)=O)cc2)NC(=O)[C@H](CCCC)NC1=O | 580 nM |  | 4.6 |
| CC(C)CN(C[C@@H](O)[C@H](Cc1ccccc1)NC(=O)O[C@H]1CCOC1)S(=O)(=O)c1ccc(N)cc1 | 30 nM |  |  |
| CCCC[C@@H]1NC(=O)[C@@H](NC(=O)[C@@H](N)CO)CCCCOc2ccc(cc2)C[C@@H]([C@H](O)CN(CCC(C)C)S(=O)(=O)c2ccc(N)cc2)NC1=O | > 10000 nM | 3 nM | 0.6 |
| CCCOC[C@@H]1NC(=O)[C@@H](N)CCCCOc2ccc(cc2)C[C@@H]([C@H](O)CN(CCC(C)C)S(=O)(=O)c2ccc(N)cc2)NC1=O | > 10000 nM | 45 nM | 0.5 |
| CC(=O)N[C@@H](CO)C(=O)N[C@H]1CCCCOc2ccc(cc2)C[C@@H]([C@H](O)CN(CCC(C)C)S(=O)(=O)c2ccc(N)cc2)NC(=O)[C@H](C(C)C)NC1=O | > 10000 nM | 0.34 nM | 0.4 |
